Compounds with a hit are over-represented: about 4.3% of the library has one in this group of screens.
STAT1 act: increases IFN-gamma driven STAT1 reporter signal; activation (% of control), % at 5.5 µM; actives 2.6% (n = 200,000); NIH 3T3 STAT1-luciferase reporter, luminescence; 100% = IFN-gamma alone, no compound;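 active means activation above the screen-wide mean activation plus 3 SD, cut at about 130% in these data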
STAT3 inh: inhibitors of IL-6 induced STAT3 signaling | U3A cells, IL-6 STAT3-luciferase reporter, luminescence; host cell line lacks STAT1 | inhibition, % at 5.5 µM | actives 0.89% (n = 190,000);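 active means inhibition above the mean inhibition across all screened compounds plus 3 SD, cut at about 44% in these data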
STAT3 activator: activators of IL-6 induced STAT3 signaling; U3A cells, IL-6 STAT3-luciferase reporter, luminescence; 100% = signal with IL-6 EC80 alone; activation (% of control), % at 5.6 µM; AID 871; actives 0.91% (n = 190,000);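 active means activation above the screen-wide mean of compound activation plus 3 SD, cut at about 130% in these data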
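system = STAT3-luciferase reporter U3A cells | reagent = IL-6 stimulus at 33 ng/mL final | timing = 1 h compound pre-exposure, 6 h IL-6 stimulation, 37 °C | measured by = luminescence | evaluation = % activation versus median of IL-6-stimulated wells | control set = IL-6-only wells as 100% reference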
STAT1 blocker: STAT1 signaling inhibition; inhibition, % at 5.5 µM; NIH 3T3 STAT1-luciferase reporter, IFN-gamma, luminescence; actives 0.35% (n = 200,000);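 active means inhibition above a set limit, the mean inhibition across all tested compounds plus 3 SD, cut at about 34% in these data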
A number is an active result; 0 = inactive.

SMILES | STAT1 act | STAT3 inh | STAT3 activator | STAT1 blocker
COc1cccc(C(=O)NCCSc2ccc(F)cc2)c1 | 138.5 | 0 | 0 | 0
COC(=O)c1ccc(-c2ccc(/C=N/N3C(=O)C4C5C=CC(C6CC56)C4C3=O)o2)cc1 (centres undefined) | 137.6 | 0 | 0 | 0
Cc1cc(C)cc(N(C(=O)CNC(=O)c2cccs2)C(C(=O)NC2CCCC2)c2cccnc2)c1 (centres undefined) | 0 | 0 | 0 | 36
CCn1cc(CNC(=S)Nc2cccc3ccccc23)cn1 | 0 | 0 | 0 | 0
CCOc1ccc(NC(=O)CN2CCC(n3cnc4cc(F)ccc43)CC2)cc1 | 0 | 0 | 0 | 0
O=C(COC(=O)C1CCCCC1)Nc1ccc(S(=O)(=O)N2CCOCC2)cc1 | 0 | 0 | 0 | 0
CCCC(C(=O)NC1=NCCS1)c1ccccc1 (centres undefined) | 0 | 0 | 0 | 0
Cn1c(CSc2nc3ccccc3s2)n[nH]c1=S | 0 | 0 | 0 | 0
COCC(C)NC(=O)c1noc2c1CCc1cc(OC)ccc1-2 (centres undefined) | 0 | 0 | 0 | 0
c1ccc(-c2nc(-c3ccncc3)no2)cc1 | 138 | 0 | 0 | 0
Cc1ccc(NC(=O)c2ccccc2)cc1 | 135 | 0 | 0 | 0
O=C(/C=C/c1ccccc1)Nc1ccc2c(c1)OCCO2 | 0 | 79 | 0 | 42
N/C(=N\OC(=O)Cc1ccc(-c2ccccc2)cc1)c1ccncc1 | 0 | 0 | 0 | 0
S=c1[nH]c2ccccc2o1 | 0 | 0 | 133.3 | 0
Cc1cc(C)cc(Oc2ccccc2CO)c1 | 0 | 0 | 0 | 0
O=C(/C=C/c1ccccc1)Nc1cccc(C(=O)O)c1 | 0 | 107 | 0 | 96
Cc1nnc(NC2=NCCC2)o1 | 0 | 0 | 0 | 0
CC(C)OCCCNC(=O)C1CCC(CNS(=O)(=O)c2ccccc2)CC1 (centres undefined) | 0 | 0 | 0 | 0
CCc1ccc2oc(-c3cc(N)ccc3Cl)nc2c1 | 131 | 0 | 0 | 0
Cc1cc(=O)oc2cc(OCC(=O)OCC(=O)N3CCC(C)CC3)ccc12 | 0 | 0 | 0 | 0
CCn1cc(C2=NC(C(C)C)CO2)c2ccccc21 (centres undefined) | 0 | 0 | 0 | 0
O=C(NCCSc1ccccc1)c1ccccc1Cl | 140.8 | 0 | 0 | 0
O=C(Nc1ccc(Nc2ccccc2)cc1)c1ccco1 | 134 | 0 | 0 | 0
COc1ccc(C(=O)Oc2cc(/C=N/NC(N)=S)ccc2OC)cc1 | 0 | 0 | 0 | 0
COC(=O)c1sc(NC(=S)NC(=O)c2ccccc2F)nc1C | 129.3 | 0 | 0 | 0
SMILES | STAT1 act | STAT3 inh | STAT3 activator | STAT1 blocker
CC1CCCN(c2ccc(C(=O)NCc3cccs3)cn2)C1 (centres undefined) | 0 | 0 | 0 | 0
Cc1ccccc1C(=O)NCCSc1ccccc1 | 129.3 | 0 | 0 | 0
CCOC(=O)c1c(Cc2ccccc2)c[nH]c1C | 0 | 0 | 0 | 0
CCOC(=O)N1CCN(C(=O)CN(Cc2ccc(Cl)cc2)S(=O)(=O)c2ccc(C)cc2)CC1 | 0 | 0 | 0 | 0
Cc1ccc(-c2nn(-c3ccccc3)cc2CO)o1 | 148 | 0 | 0 | 0
COc1ccc(C(=O)NCCSc2ccccn2)cc1 | 152.9 | 0 | 0 | 0
CC(=O)Nc1ccc2nc(C3CC3)n(Cc3ccc(Cl)cc3)c(=O)c2c1 | 146 | 0 | 0 | 0
CCN(CC)c1ccc(N=Nc2ncn[nH]2)cc1 | 0 | 0 | 0 | 0
O=C(NCCc1ccccc1)c1nc2c(nnn2Cc2ccccc2Cl)c(=O)[nH]1 | 0 | 0 | 133 | 0
COc1cccc2cc(-c3nc(-c4cccs4)cs3)c(=O)oc12 | 133 | 0 | 0 | 0
COc1ccc(C(=O)NCc2ccc(-c3nc4ccccc4s3)cc2)cc1 | 0 | 0 | 0 | 0
CCOc1ccc(-c2cc(C(=O)O)c3ccccc3n2)c(OCC)c1 | 0 | 0 | 135 | 0
Fc1ccc2[nH]c3c(N4CCN(C5CCCCC5)CC4)ncnc3c2c1 | 0 | 0 | 0 | 0
Cn1nc(-c2ccc(Cl)cc2)c2cc(C(=O)N3CCOCC3)sc21 | 0 | 0 | 0 | 0
Cc1ccc(/C=C/C(=O)Nc2cc(C)on2)cc1 | 133 | 0 | 0 | 0
COC(=O)c1cc2ccsc2n1CC(=O)Nc1ccc(N(C)C)cc1 | 0 | 0 | 0 | 0
COc1ccc(C(=O)OCCc2ccc(O)cc2)cc1 | 148.5 | 0 | 0 | 0
CSc1ncnc2c1cnn2-c1ccc(C)cc1C | 0 | 0 | 0 | 0
CCOC(=O)/C(C#N)=C/c1cc(C)n(-c2ccc(C)cc2)c1C | 148.4 | 0 | 0 | 0
N#CCCn1cc(/C=N/NC(N)=S)c(-c2ccc(-c3ccccc3)cc2)n1 | 0 | 0 | 0 | 0
COc1ccc(/C=N/NC(N)=S)cc1OC(=O)c1cccc2ccccc12 | 130 | 0 | 0 | 0
CCc1ccc(NC(=O)c2noc3c2CCc2ccccc2-3)cc1 | 0 | 0 | 0 | 0

Assay outcomes from PubChem BioAssay.
